Assay results of several laboratories.
Target: Dual specificity tyrosine-phosphorylation-regulated kinase 1A (DYRK1A, Homo sapiens, UniProt Q13627)

SMILES | test | setting | measurement | value
Cc1c(NC(=O)c2cc(C(N)=O)nc3cc(F)ccc23)c(C(F)(F)F)nn1Cc1ccc(C(C)(C)C)cc1 | cell-free assay, competition with immobilised ligand | 1 µM | remaining binding | 100%
Cn1cncc1C1=CN(c2ncnc3[nH]cnc23)CCS1 | enzyme activity, inhibitor, radiometric | 2 µM | inhibition | 95.4%
CN1CCC2(CC1)NC(=O)c1c(c3ccc(Cl)c(Cl)c3n1C)C2C#N (racemic) | thermal stability, DSF | 10 µM | ΔTm | 1 °C
Cc1ccc(NC(=O)c2ccc(C)c(C(F)(F)F)c2)cc1C#Cc1nn(C2CCC(O)CC2)c2ncnc(N)c12 (stereo not drawn) | cell-free assay | 10 µM | remaining signal | 95%
O=C(O)c1ccc2c(c1)nc(Nc1ccc3ccccc3c1)c1ncncc12 | enzyme activity, inhibitor, radiometric | 1 µM | remaining activity | -1%
Cc1cc(-n2nc(Cc3cc(F)cc(C(F)(F)F)c3)nc2C)ccc1C(N)=O | cell-free assay, competition with immobilised ligand | 1 µM | remaining binding | 92%
O=C(O)c1ccc2c(c1)nc(Nc1ccc(F)c(Cl)c1)c1ncncc12 | enzyme activity, inhibitor, radiometric | 1 µM | remaining activity | 1%
O=C1NC(=O)c2cc(Nc3ccc(F)cc3)c(Nc3ccc(F)cc3)cc21 | cell-free assay | 0.5 µM | remaining signal | 95.6%
CNCc1ccccc1-c1csc([C@H](C)Nc2nc(C)nc3cc(OC)c(OC)cc23)c1 | cell-free assay, competition with immobilised ligand | 1 µM | remaining binding | 80%
Cn1c2c(c3ccc(Cl)c(Cl)c31)C(C#N)C1(CCN(C(=O)OC(C)(C)C)CC1)NC2=O (racemic) | thermal stability, DSF | 10 µM | ΔTm | -0.8 °C
Cc1cc(NC(=O)c2cccc3cc(-c4cccc5[nH]nc(N)c45)ccc23)ccc1F | enzyme activity, inhibitor | 0.1 µM | activity vs control | 110%
CC1=C(C#N)[C@@H](c2ccc3[nH]nc(C)c3c2)C(C#N)=C(c2ccc(Cl)cc2)N1 | cell-free assay, competition with immobilised ligand | 1 µM | remaining binding | 100%
CC1(C)NC(=O)c2[nH]c3c(Cl)c(Cl)ccc3c2C1C#N (stereo not drawn) | thermal stability, DSF | 10 µM | ΔTm | 2.6 °C
O=C(O)c1ccc2c(c1)nc(NCc1ccccc1)c1ccncc12 | enzyme activity, inhibitor, radiometric | 1 µM | remaining activity | 49%
O=C1Nc2ccc(Cl)cc2C1=Cc1cc(Cl)c(O)c(Cl)c1 | cell-free assay | 0.5 µM | remaining signal | 95.6%
O=C(O)c1cc(-c2ccc(C3CCNCC3)cc2)c2ccc(-c3ccc(C(F)(F)F)cc3)cc2c1 | cell-free assay, competition with immobilised ligand | 1 µM | remaining binding | 100%
O=C(O)c1ccc2c(c1)nc(NCCc1cccc(F)c1)c1ccncc12 | enzyme activity, inhibitor, radiometric | 1 µM | remaining activity | 8%
CN(C)C1CCN(CC#Cc2nn(C3CCCC3)c3nc(NCc4ccccc4)ncc23)C1 (stereo not drawn) | enzyme activity, inhibitor, FRET | 10 µM | inhibition | 2%
O=C(O)c1ccc2c(c1)nc(NCCc1cccc(Cl)c1)c1ncncc12 | enzyme activity, inhibitor, radiometric | 1 µM | remaining activity | 44%
CO[C@@H](C)c1c(Nc2ccc([C@@H](N(C)C(=O)C3CCS(=O)(=O)CC3)C(F)(F)F)cc2)cnc2cc(Cl)nn12 | cell-free assay, competition with immobilised ligand | 1 µM | remaining binding | 92%
COc1cc(/C=C/C(=O)CC(=O)/C=C/c2ccc(O)c(OC)c2)ccc1O | enzyme activity, inhibitor | 1 µM | activity vs control | 20%
O=C(O)c1ccc2c(c1)nc(NCCc1cccc(F)c1)c1ncncc12 | enzyme activity, inhibitor, radiometric | 1 µM | remaining activity | 18%
CCN(CC)CCNC(=O)c1c(C)[nH]c(/C=C2\C(=O)Nc3ccc(F)cc32)c1C | cell-free assay | 0.5 µM | remaining signal | 56.9%
O=C(O)c1ccc2c(c1)nc(NCCc1cccc(Cl)c1)c1ccncc12 | enzyme activity, inhibitor, radiometric | 1 µM | remaining activity | 17%
CS(=O)(=O)CCNCc1ccc(-c2ccc3ncnc(Nc4ccc(OCc5cccc(F)c5)c(Cl)c4)c3c2)o1 | cell-free assay | 0.5 µM | remaining signal | 101%
COc1cc2ncnc(Nc3ccc(Oc4ccccc4)c(C)c3C)c2cc1OC | enzyme activity, inhibitor | 1 µM | inhibition | 1%
CN([C@@H]1CCc2c(CC(=O)O)c3cc(S(C)(=O)=O)ccc3n2C1)S(=O)(=O)c1ccc(F)cc1 | cell-free assay, competition with immobilised ligand | 1 µM | remaining binding | 81%
CCC1(CC)NC(=O)c2c(c3ccc(Cl)c(Cl)c3n2C)C1C#N (stereo not drawn) | thermal stability, DSF | 10 µM | ΔTm | 0.7 °C
O=C1NC(c2ccccn2)Sc2ccccc21 (stereo not drawn) | cell-free assay, competition with immobilised ligand | 1 µM | remaining binding | 100%
N#Cc1cccc(Nc2nc3cc(C(=O)O)ccc3c3cncnc23)c1 | enzyme activity, inhibitor, radiometric | 1 µM | remaining activity | 3%
